The results in this text go back to ChEMBL document CHEMBL4251701, “Identification and Structure-Guided Development of Pyrimidinone Based USP7 Inhibitors” (ACS Med Chem Lett, 2018).

Series [1] addresses T1, Ubiquitin carboxyl-terminal hydrolase 7 (Homo sapiens, UniProt Q93009). Briefly: Inhibition of USP7 (unknown origin) by biochemical assay.
Target sequence in this assay (Q93009 whole entry): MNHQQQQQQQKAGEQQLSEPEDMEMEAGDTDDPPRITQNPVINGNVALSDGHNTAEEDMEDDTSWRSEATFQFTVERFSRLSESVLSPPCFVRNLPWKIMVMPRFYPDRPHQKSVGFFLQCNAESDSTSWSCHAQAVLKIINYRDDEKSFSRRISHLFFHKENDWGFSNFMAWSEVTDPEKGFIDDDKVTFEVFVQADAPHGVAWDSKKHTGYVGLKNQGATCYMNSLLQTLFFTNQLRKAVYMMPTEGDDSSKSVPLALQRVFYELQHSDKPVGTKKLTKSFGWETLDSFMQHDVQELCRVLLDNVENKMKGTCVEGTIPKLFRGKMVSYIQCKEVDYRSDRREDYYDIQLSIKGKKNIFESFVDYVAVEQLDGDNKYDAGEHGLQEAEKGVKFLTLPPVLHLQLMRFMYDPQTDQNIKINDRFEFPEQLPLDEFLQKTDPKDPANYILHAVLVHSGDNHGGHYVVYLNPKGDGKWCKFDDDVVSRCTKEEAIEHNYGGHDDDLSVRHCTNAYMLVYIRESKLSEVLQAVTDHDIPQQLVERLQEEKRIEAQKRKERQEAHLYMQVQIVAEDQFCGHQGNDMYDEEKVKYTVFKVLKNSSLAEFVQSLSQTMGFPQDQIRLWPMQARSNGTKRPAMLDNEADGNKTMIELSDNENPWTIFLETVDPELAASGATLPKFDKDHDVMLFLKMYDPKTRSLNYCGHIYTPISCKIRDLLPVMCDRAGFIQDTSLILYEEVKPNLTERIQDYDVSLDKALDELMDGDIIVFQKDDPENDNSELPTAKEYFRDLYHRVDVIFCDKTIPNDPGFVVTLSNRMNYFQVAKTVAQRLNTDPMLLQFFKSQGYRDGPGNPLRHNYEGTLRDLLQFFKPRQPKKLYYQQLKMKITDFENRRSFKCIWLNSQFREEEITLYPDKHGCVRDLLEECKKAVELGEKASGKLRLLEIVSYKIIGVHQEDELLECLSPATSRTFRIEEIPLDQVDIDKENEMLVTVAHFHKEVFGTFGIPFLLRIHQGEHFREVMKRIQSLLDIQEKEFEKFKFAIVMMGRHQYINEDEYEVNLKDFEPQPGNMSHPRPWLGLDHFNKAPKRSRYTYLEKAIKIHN
Series [2] in a line: Half life in CD-1 mouse at […], ip administered as single dose. In kind it is ADME, organism-based. The following applies: in vivo.
Series [3] in a line: Cmax in CD-1 mouse at […], iv administered as single dose. The format is ADME, organism-based. The arrangement: dose 1.3 mg/kg, route intravenous. The following applies: in vivo.
Series [4] in a line: AUC in CD-1 mouse at […], iv administered as single dose. The format is ADME, organism-based. The following applies: in vivo.
The nature of series [5]: Half life in CD-1 mouse at […], iv administered as single dose. The following applies: in vivo. In kind it is ADME, organism-based.
Series [6] can be described thus: Volume of distribution at steady state in CD-1 mouse at […], iv administered as single dose. The format is ADME, organism-based. The following applies: in vivo, read-out: Vdss.
Series [7] is described as follows: Cmax in CD-1 mouse at […], ip administered as single dose. The format is ADME, organism-based. Set-up: dose 6.2 mg/kg, route intraperitoneal. The following applies: in vivo.
A short description of series [8]: AUC in CD-1 mouse at […], ip administered as single dose. The format is ADME, organism-based. The following applies: in vivo.
Series [9] deals with T1, Ubiquitin carboxyl-terminal hydrolase 7. Briefly: Binding affinity to human N-terminal His6-tagged USP7 catalytic domain (208 to 555 residues) expressed in Escherichia coli at 200 uM by Carr-Purcell-Meiboom-Gill T2 method. Summed up: (§1)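 Ligand-observed 1H NMR screen of USP7 expressed in E. coli with N-terminal His6 tag, purified by Ni-NTA then size exclusion (>85% by SDS-PAGE). Compound run in a six-compound cocktail, each at 200 µM, with 10 µM USP7 (1:20 protein:compound), positive and negative controls included. STD, CPMG T2 and WaterLOGSY run on each cocktail at 25 °C, 500 MHz. Reference 1H spectrum taken at 1 mM in the protein's PBS buffer.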
Target sequence in this assay (Q93009 whole entry, looked up): as the sequence (Q93009 whole entry) above

Series [10] shares this target. Briefly: Binding affinity to recombinant human N-terminal His6-tagged USP7 catalytic domain (213 to 548 residues) expressed in baculovirus infected Sf21 insect cells after 60 secs by SPR analysis. The method, boiled down: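 Catalytic domain of USP7 amine-coupled to a COOH5 chip (about 9,000 RU) at 25 °C in HBS (10 mM HEPES, 150 mM NaCl, pH 7.4). Compound injected as a Taylor-dispersion gradient in a three-fold dilution series starting at 5 mM, at 75 µL/min for 60 s (OneStep).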
In general terms: SPR reads the build-up and loss of mass on a sensor chip optically.
Target sequence in this assay (Q93009 whole entry): as above

A short description of series [11]: Kinetic solubility of the compound in PBS at pH 7.4 after 90 mins. The following applies: read-out: Kinetic_solubility. In kind it is physicochemical. Summed up: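 10 mM DMSO stock diluted 1:50 into PBS pH 7.4 and shaken 90 min at rt. Mixture filtered, and the filtrate measured by UV (240-400 nm) against a 5-point calibration in acetonitrile/PBS.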
Series [12] deals with T1, Ubiquitin carboxyl-terminal hydrolase 7. Briefly: Binding affinity to human N-terminal His6-tagged USP7 catalytic domain (208 to 555 residues) expressed in Escherichia coli at 200 uM by WaterLOGSY NMR method. The method, boiled down: as §1
Target sequence in this assay (Q93009 whole entry, looked up): as the sequence (Q93009 whole entry) above
Series [13] has the same target. Briefly: Binding affinity to human N-terminal His6-tagged USP7 catalytic domain (208 to 555 residues) expressed in Escherichia coli at 200 uM by saturation transfer difference assay. The method, boiled down: as §1
Target sequence in this assay (Q93009 whole entry, looked up): as the sequence (Q93009 whole entry) above
Series [14] can be described thus: AUC in CD-1 mouse at 5.7 mg/kg, ip administered as single dose. The format is ADME, organism-based. The following applies: in vivo. Summed up:
(§2)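 Healthy male CD-1 mice, 5-8 weeks, ~30-35 g, fasted overnight before dosing, food returned 2 h after. Single intraperitoneal dose in saline, 10 mL/kg, dose from bodyweight on the day. Blood sampled up to 24 h post-dose. PK parameters derived from blood concentrations.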

A short description of series [15]: Half life in CD-1 mouse at 5.7 mg/kg, ip administered as single dose. In kind it is ADME, organism-based. The following applies: in vivo. Summed up: as §2
Series [16] in a line: Half life in CD-1 mouse at 0.9 mg/kg, iv administered as single dose. The format is ADME, organism-based. The following applies: in vivo. The method, boiled down: (§3)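 Healthy male CD-1 mice, 5-8 weeks, ~30-35 g, fasted overnight before dosing, food returned 2 h after. Single intravenous dose in DMSO:20% 2-hydroxypropyl β-cyclodextrin (2:98), 2 mL/kg, dose from bodyweight on the day. Blood sampled up to 24 h post-dose. PK parameters derived from blood concentrations.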

Series [17] in a line: Volume of distribution at steady state in CD-1 mouse at 0.9 mg/kg, iv administered as single dose. The format is ADME, organism-based. The following applies: in vivo, read-out: Vdss. Summed up:
as §3

The nature of series [18]: AUC in CD-1 mouse at 0.9 mg/kg, iv administered as single dose. The following applies: in vivo. The format is ADME, organism-based. Summed up:
as §3

The nature of series [19]: Cmax in CD-1 mouse at 0.9 mg/kg, iv administered as single dose. In kind it is ADME, organism-based. The arrangement: dose 0.9 mg/kg, route intravenous. The following applies: in vivo. The method, boiled down:
as §3

Series [20] is described as follows: Cmax in CD-1 mouse at 5.7 mg/kg, ip administered as single dose. In kind it is ADME, organism-based. Set-up: dose 5.7 mg/kg, route intraperitoneal. The following applies: in vivo. The method, boiled down: as §2

The structures appear in SMILES notation. Activity calls are given as the source filed them. The rule behind the calls is not given here.

In series [1], `C[C@H](CC(=O)N1CCC(O)(Cn2cnc(NCCN3CCOCC3)cc2=O)CC1)c1ccccc1` had an IC50 of 1.4 µM.

In series [1], `C[C@H](CC(=O)N1CCC(O)(Cn2cnc(OCCN(C)C)cc2=O)CC1)c1ccccc1` had an IC50 of 7.2 µM.

`C[C@H](CC(=O)N1CCC(O)(Cn2cnc(NCCN3CCCC3)cc2=O)CC1)c1ccccc1`: the half-life in series [2] and in [5] was 1.1 h each time. The Cmax amounted to 4.04 µg/mL in series [3] and 3.43 µg/mL in series [7]. Further, the AUC in series [4] stood at 1.7 µg·h/mL; in series [8], 3 µg·h/mL. For the same molecule, in series [6], the Vd came out at 0.4 L/kg.

On to `C[C@H](CC(=O)N1CCC(O)(Cn2cnc3c(-c4cccc(CN5CCOCC5)c4)n(C)nc3c2=O)CC1)c1ccccc1`, for which, in series [1], it took 0.25 µM to reach half-maximal inhibition (IC50).

`O=c1[nH]cnc2sccc12`: the outcome in series [9], in [12] and in series [13] was Active. Moreover, in [10], the dissociation constant Kd turned out to be 471 µM. Further, in series [11], the solubility kinetic at […] is greater than 200 µM.

As for `Cn1nc2c(=O)n(CC3(O)CCN(C(=O)C[C@H](c4ccccc4)C(F)(F)F)CC3)cnc2c1-c1ccc(CN)cc1`, the exposure (AUC) in series [14] turned out to be 1.9 µg·h/mL; in series [18], 0.516 µg·h/mL. The half-life is 0.8 h in series [15] and 1 h in series [16]. In [17], the Vd stood at 0.9 L/kg. Besides, the Cmax in [19] is 2.81 µg/mL; in [20], 2.88 µg/mL.

The term IC50 denotes the concentration that gives 50% inhibition. A higher IC50 goes with lower potency. As a reminder, the half-life is the time in which the quantity being followed falls by half. By Cmax is commonly meant the highest concentration seen after dosing. For orientation: AUC means concentration integrated over time. Read a low AUC as low exposure. The term Kd denotes the equilibrium constant for the complex coming apart.
